{"data": "Measurements from different studies", "cell line": "HepG2", "read-out": "cell growth or viability", "note": "Each line is one published result; the experiments were not run side by side."}
{"SMILES": "CN(CC(=O)Nc1ccc(N(C)c2ccc(Cl)cc2)c(Cl)c1)c1ccccc1N1CCCC1=O", "method": "ATP luminescence", "time": "48 h", "CC50": "> 40 µM"}
{"SMILES": "CN1CCN(c2cccc(-c3ccc4ncnc(Nc5ccc(Cl)c(Cl)c5)c4c3)c2)CC1", "method": "MTT", "time": "48 h", "CC50": "14 µM"}
{"SMILES": "CCCCCCNc1nc(NC2CCN(C)CC2)c2cc(OC)c(OC)cc2n1", "method": "ATP luminescence", "time": "72 h", "CC50": "2.03 µM"}
{"SMILES": "O=C(CNc1ccccc1N1CCCC1=O)Nc1ccc(Oc2cccc(Cl)c2)cc1", "method": "ATP luminescence", "time": "48 h", "CC50": "> 40 µM"}
{"SMILES": "CO[C@H]1/C=C/O[C@@]2(C)Oc3c(C)c(O)c4c(c3C2=O)C2=NC3(CCN(CC(C)C)CC3)NC2=C(NC(=O)/C(C)=C\\C=C\\[C@H](C)[C@H](O)[C@@H](C)[C@@H](O)[C@@H](C)[C@H](OC(C)=O)[C@@H]1C)C4=O", "time": "48 h", "CC50": "170 µM"}
{"SMILES": "N=C(CC(O)c1ccnc2c1ccc1ccccc12)Nc1ccc(F)cc1 (centres unmarked)", "method": "neutral red", "CC50": "33.3 µM"}
{"SMILES": "Clc1ccc(Nc2ncnc3ccc(-c4cccc(N5CCOCC5)c4)cc23)cc1", "method": "MTT", "time": "48 h", "CC50": "18 µM"}
{"SMILES": "Cc1ccc(N(C)c2ccc(NC(=O)CN(C)c3cccnc3N3CCCC3=O)cc2)cc1", "method": "ATP luminescence", "time": "48 h", "CC50": "> 40 µM"}
{"SMILES": "N=C(CC(O)c1cc2cccnc2c2cccnc12)Nc1ccc(F)cc1 (centres unmarked)", "method": "neutral red", "time": "24 h", "CC50": "265 µM"}
{"SMILES": "Cc1ccc(Nc2ncnc3ccc(-c4cccc(N5CCOCC5)c4)cc23)cc1", "method": "MTT", "time": "48 h", "CC50": "19 µM"}
{"SMILES": "N=C(CC(O)c1nc2cc(F)ccc2c2ccc(F)cc12)Nc1ccc(F)cc1 (centres unmarked)", "method": "neutral red", "time": "24 h", "CC50": "19.4 µM"}
{"SMILES": "O=C1C(O)=C([C@H]2CC[C@H](c3ccc(Cl)cc3)CC2)C(=O)c2ccccc21", "method": "ATP luminescence", "time": "72 h", "CC50": "9.67 µM"}
{"SMILES": "Cc1ccc(Oc2ccc(NC(=O)CNc3ccccc3N3CCCCC3=O)cc2)cc1", "method": "ATP luminescence", "time": "48 h", "CC50": "15 µM"}
{"SMILES": "c1cc(-c2ccc3ncnc(Nc4ncco4)c3c2)nc(N2CCOCC2)n1", "method": "MTT", "time": "48 h", "CC50": "26 µM"}
{"SMILES": "CN(CC(=O)Nc1ccc(N(C)c2ccc(Cl)c(Cl)c2)cc1)c1ccccc1N1CCCC1=O", "method": "ATP luminescence", "time": "48 h", "CC50": "> 40 µM"}
{"SMILES": "FC(F)(F)c1cc(Nc2ncnc3ccc(-c4cccc(N5CCOCC5)c4)cc23)ccc1Cl", "method": "MTT", "time": "48 h", "CC50": "29 µM"}
{"SMILES": "CC(=O)[C@]1(O)Cc2c(O)c3c(c(O)c2[C@@H](O[C@H]2C[C@H](N)[C@H](O)[C@H](C)O2)C1)C(=O)c1ccccc1C3=O", "method": "ATP luminescence", "time": "72 h", "CC50": "0.14 µM"}
